Data on 1 compound can be found in PubChem BioAssay AID588418 (The Scripps Research Institute Molecular Screening Center, 2011).

The source made the active and inactive calls.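 The calls were made as follows: active = IC50 at or below 1000 nM; inactive = IC50 above 1000 nM.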

In this assay the target is Protein-arginine deiminase type-4 (Homo sapiens) (UniProt Q9UM07). Put plainly: PAD4 enzyme inhibition potency, late-stage follow-up, biochemical, BAEE substrate, citrulline absorbance, 7-point 0-10 µM (AID 588418). The following applies: recombinant PAD4, BAEE citrulline colorimetric absorbance. In outline:
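Material: Recombinant PAD4 | Quantity: 0.2 µM PAD4 enzyme in the reaction | Signal: Colorimetric citrulline absorbance at 540 nm, diacetyl monoxime/thiosemicarbazide reagent | Incubation: 15 min pre-incubation and 15 min reaction, 37 °C | Medium: Tris-HCl pH 7.6, CaCl2, DTT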

Protein-arginine deiminase type-4 (Homo sapiens), sequence (Q9UM07 whole entry, looked up): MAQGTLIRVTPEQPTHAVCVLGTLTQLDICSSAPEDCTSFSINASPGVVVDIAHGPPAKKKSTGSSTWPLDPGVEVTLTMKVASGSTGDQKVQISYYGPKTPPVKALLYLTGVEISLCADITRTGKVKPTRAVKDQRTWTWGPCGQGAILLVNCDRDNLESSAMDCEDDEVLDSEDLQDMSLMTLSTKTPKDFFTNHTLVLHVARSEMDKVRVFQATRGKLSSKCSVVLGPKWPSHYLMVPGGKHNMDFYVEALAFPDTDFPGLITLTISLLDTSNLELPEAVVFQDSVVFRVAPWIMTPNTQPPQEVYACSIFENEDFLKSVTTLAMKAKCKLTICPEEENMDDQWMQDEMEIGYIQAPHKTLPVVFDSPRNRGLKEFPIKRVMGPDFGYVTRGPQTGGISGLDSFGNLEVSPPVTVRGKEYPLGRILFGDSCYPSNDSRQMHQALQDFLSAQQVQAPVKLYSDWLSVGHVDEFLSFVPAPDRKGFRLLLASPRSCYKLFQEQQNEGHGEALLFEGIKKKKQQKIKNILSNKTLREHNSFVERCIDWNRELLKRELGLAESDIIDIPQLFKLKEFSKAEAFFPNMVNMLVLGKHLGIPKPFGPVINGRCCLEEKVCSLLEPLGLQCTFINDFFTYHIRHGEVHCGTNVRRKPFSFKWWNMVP

`COC1=C(N)C(=O)c2ncccc2C1=O`: the IC50 entry was “inactive”.
